IC50 and Activity data for 25 compounds are collected here from ChEMBL document CHEMBL1152810, “Microwave synthesis and evaluation of phenacylhomoserine lactones as anticancer compounds that minimally activate quorum sensing pathways in Pseudomonas aeruginosa” (J Med Chem, 2009).

Data set [1] concerns NCI-H630. Put plainly: Cytotoxicity against 5FU-resistant human NCI-H630 cells after 5 days by SRB assay. Type of data set: functional, cell-based. Particulars: NCI-H630, 120 h. The procedure, abridged: (§1)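 Cells grown in phenol-red-free RPMI-1640 with 10% dialyzed FBS and no antibiotics, at 37 °C and 5% CO₂. H630-1 was kept in 1 µM 5-FU until 1 week before use. Compounds were dried from EtOH (10× final) into wells, in duplicate or quadruplicate. Seeding per well: H630 2×10³, H630-1 4×10³, PC3 2×10³. After 5 days, cells were TCA-fixed, stained with 0.4% SRB, dye dissolved in Tris, OD570 read.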
Background: In SRB staining, fixed cells bind dye roughly in proportion to their protein.

In another data set the test system is PC-3. Put plainly: Cytotoxicity against human PC3 cells after 5 days by SRB assay. Type of data set: functional, cell-based. Particulars: PC-3, 120 h. In a few lines:
as §1

Data set [2] concerns NCI-H630. Put plainly: Cytotoxicity against human NCI-H630 cells after 5 days by SRB assay. Particulars: NCI-H630, 120 h. Type of data set: functional, cell-based. The procedure, abridged:
as §1

Data set [3] concerns Pseudomonas aeruginosa. Description: Toxicity assessed as activation of quorum sensing signalling in Pseudomonas aeruginosa MW1 carrying (lasI-,rhlI-) pUM15 containing rsa::gfp fusion gene at 33 uM by LasR-dependent green fluorescence protein reporter assay. Type of data set: organism-based. The settings on record: in vivo. Background: Reporter assays use an easily measured gene product as a stand-in for the process of interest.

For data set [4], the system named is Pseudomonas aeruginosa. Description: Toxicity assessed as activation of quorum sensing signalling in Pseudomonas aeruginosa MW1 carrying (lasI-,rhlI-) pUM15 containing rsa::gfp fusion gene at 0.3 uM by LasR-dependent green fluorescence protein reporter assay. Type of data set: organism-based. The settings on record: in vivo.

Turning to `O=C(CCCCc1ccccc1)CC(=O)N[C@H]1CCOC1=O`, the IC50 (commonly the concentration that inhibits the measured activity by half) was 80 µM in the data set on NCI-H630 [1], 83 µM in the data set on PC-3 and more than 100 µM in the data set with NCI-H630 [2].

Consider `O=C(CCCCCc1ccccc1)N[C@H]1CCOC1=O`, for which the IC50 in the data set with NCI-H630 [1], in the data set on PC-3 and in the data set with NCI-H630 [2] was more than 100 µM in each case.

Consider `O=C(CCc1ccccc1)CC(=O)N[C@H]1CCOC1=O`, for which the IC50 with NCI-H630 [1], with PC-3 and in the data set with NCI-H630 [2] was more than 100 µM in each case.

Take `O=C(CCCCCCCCc1ccccc1)N[C@H]1CCOC1=O`: the IC50 with NCI-H630 [1] is more than 100 µM; in the data set on PC-3, 67 µM; in the data set with NCI-H630 [2], more than 100 µM.

With `O=C(CCCCCCCCCc1ccccc1)N[C@H]1CCOC1=O`, the IC50 was more than 100 µM in the data set on NCI-H630 [1], 75 µM with PC-3 and more than 100 µM with NCI-H630 [2].

Take `O=C(CCCCCCCCCc1ccccc1)CC(=O)N[C@@H]1CCOC1=O`: the half-maximal inhibitory concentration (IC50) in the data set with NCI-H630 [1], in the data set on PC-3 and in the data set with NCI-H630 [2] was more than 100 µM each time.

Regarding `O=C(Cc1ccccc1)N[C@H]1CCOC1=O`, the IC50 in the data set on NCI-H630 [1], with PC-3 and in the data set on NCI-H630 [2] was more than 100 µM throughout.

For `O=C(CCCCCCCCCCCc1ccccc1)N[C@H]1CCOC1=O`, the IC50 in the data set on NCI-H630 [1], in the data set with PC-3 and in the data set with NCI-H630 [2] was more than 100 µM in each case.

For the compound `O=C(CCCCCCCCc1ccccc1)CC(=O)N[C@H]1CCOC1=O`, the IC50 in the data set on NCI-H630 [1] came out at 10 µM; in the data set on PC-3 it was 4 µM; in the data set with NCI-H630 [2] it was 11 µM.

Turning to `O=C(CC(=O)N[C@H]1CCOC1=O)Cc1ccccc1`, the 50% inhibitory concentration (IC50) with NCI-H630 [1], in the data set with PC-3 and in the data set with NCI-H630 [2] was more than 100 µM each time.

As to `O=C(CCCCCCCc1ccccc1)N[C@H]1CCOC1=O`, the results for the IC50 with NCI-H630 [1], with PC-3 and in the data set with NCI-H630 [2] were more than 100 µM, 85 µM and more than 100 µM, respectively.

`O=C(CCCc1ccccc1)CC(=O)N[C@H]1CCOC1=O`: the half-inhibitory concentration (IC50) in the data set on NCI-H630 [1], in the data set on PC-3 and in the data set on NCI-H630 [2] was more than 100 µM in each case.

Turning to `O=C(CCc1ccccc1)N[C@H]1CCOC1=O`, the half-inhibitory concentration (IC50) with NCI-H630 [1], in the data set on PC-3 and in the data set on NCI-H630 [2] was more than 100 µM each time.

As to `O=C(CCCCCCCCCCc1ccccc1)CC(=O)N[C@H]1CCOC1=O`, the 50% inhibitory concentration (IC50) in the data set with NCI-H630 [1] was found to be 14 µM; in the data set with PC-3, 2 µM; in the data set with NCI-H630 [2] it was 23 µM. In addition, the Activity entry with Pseudomonas aeruginosa [3] is on record as “Non-toxic”.

For the compound `O=C(CCCCCCc1ccccc1)N[C@H]1CCOC1=O`, the IC50 with NCI-H630 [1], in the data set on PC-3 and with NCI-H630 [2] was more than 100 µM each time.

Consider `O=C(CCCCCCCCCc1ccccc1)CC(=O)N[C@H]1CCOC1=O`, for which the IC50 in the data set with NCI-H630 [1] turned out to be 13 µM; in the data set with PC-3, 4 µM; in the data set with NCI-H630 [2], 16 µM. Besides, in the data set on Pseudomonas aeruginosa [3], the Activity result is given as “Non-toxic”.

As for `O=C(CCCc1ccccc1)N[C@H]1CCOC1=O`, the concentration for half-maximal inhibition (IC50) in the data set on NCI-H630 [1], in the data set with PC-3 and in the data set on NCI-H630 [2] was more than 100 µM throughout.

As for `O=C(CC(=O)c1ccccc1)N[C@H]1CCOC1=O`, the IC50 in the data set on NCI-H630 [1], in the data set with PC-3 and in the data set on NCI-H630 [2] was more than 100 µM in each case.

`O=C(CCCCCc1ccccc1)CC(=O)N[C@H]1CCOC1=O`: the figures for the 50% inhibitory concentration (IC50) with NCI-H630 [1], in the data set on PC-3 and in the data set with NCI-H630 [2] were 24 µM, 9 µM and 44 µM, respectively.

In the case of `O=C(CCCCCCCCCCc1ccccc1)N[C@H]1CCOC1=O`, the 50% inhibitory concentration (IC50) was 66 µM in the data set on NCI-H630 [1], 66 µM with PC-3 and 70 µM in the data set with NCI-H630 [2].

As for `O=C(CCCCc1ccccc1)N[C@H]1CCOC1=O`, the 50% inhibitory concentration (IC50) in the data set on NCI-H630 [1], in the data set on PC-3 and in the data set on NCI-H630 [2] was more than 100 µM each time.

On to `O=C(CCCCCCCCCCCc1ccccc1)CC(=O)N[C@H]1CCOC1=O`, for which the IC50 came out at 27 µM in the data set with NCI-H630 [1], 4 µM with PC-3 and 33 µM with NCI-H630 [2]. Besides, the Activity result in the data set with Pseudomonas aeruginosa [3] was “Non-toxic”.

For the compound `O=C(CCCCCCCc1ccccc1)CC(=O)N[C@H]1CCOC1=O`, the IC50 with NCI-H630 [1] is 10 µM; in the data set on PC-3, 2 µM; with NCI-H630 [2], 42 µM.

Consider `O=C(CCCCCCc1ccccc1)CC(=O)N[C@H]1CCOC1=O`, for which the half-inhibitory concentration (IC50) in the data set on NCI-H630 [1] came to 27 µM; in the data set with PC-3 it was 9 µM; with NCI-H630 [2], 65 µM.

Take `CCCCCCCCCC(=O)CC(=O)N[C@H]1CCOC1=O`: the IC50 in the data set with NCI-H630 [1] was 12 µM; in the data set with PC-3 it was 5 µM; in the data set on NCI-H630 [2], 34 µM. The Activity entry in the data set with Pseudomonas aeruginosa [4] is given as “Toxic”.
